From ChEMBL document CHEMBL5104115, “Design, synthesis of novel triptolide-glucose conjugates targeting glucose Transporter-1 and their selective antitumor effect” (Eur J Med Chem, 2022)
Active and inactive are the calls of the source. No cut-off for these calls is given here.

Tests used:
[1] = AUC (0 to 3 hrs) in NCI-H1975 tumor bearing nude mouse model serum at 1 mg/kg, iv; assay type: ADME, organism-based; design: time < 3 hr, dose 1 mg/kg, route iv
NCI-H460 [2] = assay: Induction of apoptosis in human NCI-H460 cells assessed as necrotic cells at 50 uM measured after 48 hrs by Annexin V-FITC/PI staining method (reference value: 1.62%); assay type: functional
SW-620 = assay: Cytotoxicity against human SW-620 cells incubated for 72 hrs by MTT assay; assay type: functional, cell-based; conditions: SW-620, 72 h
How it was run: (§1)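 Cells seeded at 4000/well, incubated overnight, then exposed to a range of concentrations, or DMSO vehicle, for 72 h. MTT (5 mg/mL solution) added for 4 h and formazan dissolved in DMSO. Absorbance read at 570 nm, and IC50 derived from the curves. Tumor lines were grown in RPMI 1640; HUVEC, HaCaT and LO2 were grown in DMEM, each with 10% FBS at 37 °C and 5% CO2.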

NCI-H460 [3] = assay: Induction of ROS accumulation in human NCI-H460 cells measured upto 20 uM after 42 to 48 hrs by DCFH-DA staining based flow cytometric analysis; assay type: functional, cell-based; conditions: time 42-48 hrs
How it was run: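 NCI-H460 cells exposed 42 h or 48 h. Cells suspended in 1% BSA DPBS, loaded with DCFH-DA (0.2 µL of 10 mM stock per 200 µL) for 30 min in the dark, washed, analyzed by flow cytometry. DCF fluorescence expressed as percentage relative to untreated control from histograms, ≥3 replicates.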

[4] = Toxicity in BALB/c nude mouse xenografted with human NCI-H1975 cells assessed as morphological change in heart at 1 to 2 mg/kg administered ip, qd for 2 weeks; conditions: in vivo, 336 h
NCI-H1975 (Homo sapiens) = assay: Antineoplastic activity against human NCI-H1975 cells xenografted in BALB/c nude mouse assessed as tumor growth inhibition at 1 to 2 mg/kg, ip, qd for 2 weeks; conditions: dose 1-2 mg/kg
NCI-H1975 = assay: Cytotoxicity against Glut1 knocked down human NCI-H1975 cells transfected with KDV assessed as decrease in cell viability incubated for 72 hrs by MTT assay; assay type: functional, cell-based; conditions: NCI-H1975, 72 h
How it was run: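 Stable Glut-1 knockdown (KD1, KD2, vector KD V) or overexpression (OE, vector OE V) NCI-H1975 cells made by 12 h lentiviral infection, 72 h culture, then 14 days puromycin selection; Glut-1 confirmed by Western blot. Cells seeded at 4000/well overnight, dosed over a concentration range or DMSO for 72 h. MTT read at 570 nm; IC50 from ≥3 replicates.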

NCI-H460 [5] = assay: Induction of apoptosis in human NCI-H460 cells assessed as late apoptotic cells at 50 uM measured after 48 hrs by Annexin V-FITC/PI staining method (reference value: 8.47%); assay type: functional
[6] = Stability in mouse serum assessed as unchanged fraction measured after 72 hrs by HPLC analysis relative to control; assay type: ADME, cell-free; conditions: read-out: Stability
How it was run: (§2)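 15 µM test agent incubated with human or mouse serum at 37 °C for 0, 0.5, 1, 8, 12, 18, 60 and 72 h. Samples stored at −80 °C, protein precipitated with 200 µL methanol, vortexed and sonicated 5 min. Intact agent and released triptolide measured by HPLC at 220 nm, in duplicate.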

[7] = Stability in human serum measured upto 72 hrs by HPLC analysis; assay type: ADME, cell-free; how it was run: as §2
NCI-H460 [8] = assay: Cytotoxicity against human NCI-H460 cells incubated for 72 hrs by MTT assay; assay type: functional, cell-based; conditions: NCI-H460, 72 h; how it was run: as §1
NCI-H460 [9] = assay: Induction of apoptosis in human NCI-H460 cells assessed as late apoptotic cells at 1 uM measured after 48 hrs by Annexin V-FITC/PI staining method (reference value: 8.47%); assay type: functional
[10] = Octanol-water partition coefficient, logD of the compound in PBS at pH 7.4 by liquid chromatography based mass spectrometric analysis; assay type: physicochemical
How it was run: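 Shake-flask method: 3.0 mg compound dissolved in PBS-saturated n-octanol and rotated 24 h at room temperature. The octanol phase was then mixed with octanol-saturated PBS, rotated another 24 h and centrifuged. Both phases quantified by LC-MS against a standard curve, and log P = log(C octanol/C water).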

[11] = Cytotoxicity against human HaCaT cells incubated for 72 hrs by MTT assay; assay type: toxicity, cell-based; how it was run: as §1
[12] = Toxicity in BALB/c nude mouse xenografted with human NCI-H1975 cells assessed as diarrhea at 1 to 2 mg/kg administered ip, qd for 2 weeks; conditions: in vivo, 336 h
[13] = Stability in mouse serum measured after 8 hrs by HPLC analysis; assay type: ADME, cell-free
NCI-H460 [14] = assay: Induction of apoptosis in human NCI-H460 cells assessed as early apoptotic cells at 20 uM measured after 48 hrs by Annexin V-FITC/PI staining method (reference value: 3.26%); assay type: functional
NCI-H460 [15] = assay: Down regulation of RNA polymerase II in human NCI-H460 cells measured after 48 hrs by Western blotting analysis; assay type: functional, cell-based
How it was run: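 NCI-H460 cells treated for 48 h, harvested by trypsinization and lysed on ice in NP-40 buffer (50 mmol/L Tris pH 8.0, 150 mmol/L NaCl, 1% NP-40). Protein quantified by BCA and resolved by SDS-PAGE. Blots probed for RNA Pol II (1:1000), with GAPDH as loading control, and detected by chemiluminescence.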

NCI-H460 [16] = assay: Induction of apoptosis in human NCI-H460 cells assessed as necrotic cells at 1 uM measured after 48 hrs by Annexin V-FITC/PI staining method (reference value: 1.62%); assay type: functional
[17] = Drug distribution in NCI-H1975 tumor bearing nude mouse model assessed as tumor to kidney ratio of triptolide metabolite at 2 mg/kg, iv by LC-MS analysis; assay type: ADME, organism-based; conditions: in vivo
How it was run: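 NCI-H1975 xenograft mice, tumors about 500 mm3, 3 per group, fasted 12 h with water available. Given 2 mg/kg iv and sacrificed 1 h later. Heart, liver, lung, kidney and tumor weighed and flash-frozen. 1.0 g tissue homogenized in 2.0 mL saline, methanol-precipitated, reconstituted. Parent, triptolide succinate and triptolide measured by LC-MS; tumor/organ ratios calculated.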

[18] = Half life in NCI-H1975 tumor bearing nude mouse model serum at 1 mg/kg, iv; assay type: ADME, organism-based
MDA-MB-231 = assay: Cytotoxicity against human MDA-MB-231 cells incubated for 72 hrs by MTT assay; assay type: functional, cell-based; conditions: MDA-MB-231, 72 h; how it was run: as §1
[19] = Toxicity in BALB/c nude mouse xenografted with human NCI-H1975 cells assessed as morphological change in kidney at 1 to 2 mg/kg administered ip, qd for 2 weeks; conditions: in vivo, 336 h
[20] = Cytotoxicity against HUVEC transfected with OE overexpressing Glut1assessed as decrease in cell viability incubated for 72 hrs by MTT assay; assay type: toxicity, cell-based; conditions: human, HUVEC cells transfected with OE overexpressing Glut1
How it was run: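 HUVEC kept in DMEM with 10% FBS, made to overexpress Glut-1 (OE) or carry vector (OE V) by lentiviral infection and puromycin selection for 14 days, with Western blot check. Seeded at 4000 cells/well, treated over a concentration range or DMSO for 72 h, then MTT at 570 nm. IC50 taken from at least three replicates.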

CC(C)[C@]12O[C@H]1[C@@H]1O[C@]13[C@]1(O[C@H]1C[C@H]1C4=C(CC[C@@]13C)C(=O)OC4)[C@@H]2OC(=O)CCC(=O)O[C@H]1C(O)O[C@H](CO)[C@@H](O)[C@@H]1O (some centres undefined)
AUC(0-t) at 3 h [1]: 83.6 µM·h
Activity (NCI-H460 [2]): 5.77%
IC50 (SW-620): 1720 nM
Activity (NCI-H460 [3]): Active
Activity [4]: Non-Toxic
Activity (NCI-H1975 (Homo sapiens)): Active
IC50 (NCI-H1975): 2870 nM
Activity (NCI-H460 [5]): 21.4%
remaining at 72 h [6]: 66%
Stability [7]: Stable
IC50 (NCI-H460 [8]): 870 nM
Activity (NCI-H460 [9]): 7.68%
logD [10]: -0.347
IC50 at 72 h [11]: 6540 nM
Activity [12]: Non-Toxic
Stability [13]: Stable
Activity (NCI-H460 [14]): 35.1%
Activity (NCI-H460 [15]): Active
Activity (NCI-H460 [16]): 0.85%
Ratio [17]: 18.8
half-life [18]: 19.2 min
IC50 (MDA-MB-231): 1970 nM
Activity [19]: Non-Toxic
IC50 at 72 h [20]: 3170 nM
